High-throughput results (PubChem BioAssay)
D1 allo mod: D1 CRE-luciferase signal change, two-sided – cell-based, HEK293 D1, dopamine EC30, D1 allosteric modulator project, primary screen | dopamine EC30 potentiation; actives deviate in either direction | D(1A) dopamine receptor (Homo sapiens), P21728 | B-score at 10 µM | 58,000 compounds, 5.9% hits;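 active = luminescence count or its row- and column-corrected plate score outside the 99.7% band of the plate's sample wells, on either side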
Calb biofilm kill: clotrimazole potentiators killing Candida biofilms, primary screen, with clotrimazole, Alamar Blue; C. albicans biofilm + clotrimazole; inhibition, % at 6 µM; 85,000 compounds, 0.14% hits; AID 834, 2007;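 active = inhibition above 20%; inactive = inhibition below 20%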;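 note: preformed 24 hr biofilms exposed to compound for 48 hr; 0% = biofilm without compound and 100% = blank killed by clotrimazole plus chlorhexidine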
hDAT+cocaine: changed hDAT dopamine uptake under cocaine IC80, either direction, primary screen, cocaine antagonist project, cell-based, LLC-PK1 hDAT, [14C]-dopamine uptake, MLSMR; Sodium-dependent dopamine transporter (Homo sapiens), Q01959; LLC-PK1 hDAT cells, [14C]-dopamine uptake with cocaine IC80; actives deviate in either direction; B-score at 10 µM; 110,000 compounds, 1.3% hits;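 active = Z score or B-score, a plate-position-corrected score, falls beyond the plate's 99.7% confidence bounds, in either direction; inactive = both scores lie inside the 99.7% bounds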;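 note: scored against the spread of the other compound wells on the same plate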
Target sequence (Q01959 whole entry, looked up): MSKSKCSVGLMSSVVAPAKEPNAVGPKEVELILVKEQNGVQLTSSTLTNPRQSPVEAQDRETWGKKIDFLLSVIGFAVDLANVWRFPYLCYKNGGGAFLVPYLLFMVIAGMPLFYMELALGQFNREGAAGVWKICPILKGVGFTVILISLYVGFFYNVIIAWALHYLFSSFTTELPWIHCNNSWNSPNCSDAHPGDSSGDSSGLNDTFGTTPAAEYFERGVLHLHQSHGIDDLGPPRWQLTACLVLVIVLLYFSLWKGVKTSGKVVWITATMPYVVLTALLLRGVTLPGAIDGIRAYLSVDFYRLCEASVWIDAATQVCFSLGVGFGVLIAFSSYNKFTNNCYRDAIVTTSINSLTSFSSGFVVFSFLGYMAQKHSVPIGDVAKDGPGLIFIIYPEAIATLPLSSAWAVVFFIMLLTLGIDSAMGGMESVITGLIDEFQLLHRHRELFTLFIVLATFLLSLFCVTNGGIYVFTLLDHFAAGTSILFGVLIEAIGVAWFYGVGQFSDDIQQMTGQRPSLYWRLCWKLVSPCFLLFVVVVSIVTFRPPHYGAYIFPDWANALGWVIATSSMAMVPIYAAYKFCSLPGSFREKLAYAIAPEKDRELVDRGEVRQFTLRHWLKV
MMP-13 inhibitor: human MMP13 inhibitors, primary screen, biochemical, FRET peptide cleavage; AID 570, 2006; 65,000 compounds, 0.07% hits; inhibition, % at 4 µM; MMP-13 fTHP FRET cleavage, Mca fluorescence;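 active = inhibition above the mean of compound-free control plate wells plus 3 SD, cut at about 14% in these data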;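 note: 0% = DMSO wells and 100% = wells with reference MMP-13 inhibitor after basal subtraction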
AP complement: alternative complement pathway inhibitors, primary screen, biochemical, ELISA, human serum, orthogonally pooled compounds; inhibition, % at 5 µM; 62,000 compounds, 0.08% hits; LPS-coated ELISA, C3 deposition; tested in compound mixtures;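 active = inhibition above 30% in each of the two pooled mixtures holding the compound, so the lower value exceeds 30%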;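 note: 0% = serum in Mg-EGTA without compound and 100% = EDTA serum blank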
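Medium: diluted human serum in Mg2+-EGTA GVB++. Assay system: human serum complement alternative pathway, C3 deposition onto LPS. Also added: Plate-bound LPS. Technique: Anti-C3 ELISA, OD 450 nm. Measure: percent inhibition. Incubation: 1 h at 37 °C. Dosing: 5 µM each compound, pools of ten, 50 µM per pool.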
D1 mod confirm: D1 receptor positive allosteric modulators, retest, confirmation, cell-based, HEK293 D1, CRE-luciferase, duplicate; shares compounds with D1 allo mod; dopamine EC30 potentiation; hits give high values; luminescence at 10 µM; 2,200 compounds, 88% hits; AID 642, 2007;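 active = luminescence in either of two replicates above the same-plate mean plus 3 SD of the low-dose dopamine control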
D1 ag no DA: D1 receptor agonism without dopamine, confirmation, mechanism study for D1 allosteric modulator project, cell-based, HEK293 D1, CRE-luciferase, secondary assay 1. luminescence, no dopamine; hits give high values. luminescence at 10 µM. 1,900 compounds, 0.8% hits. shares compounds with D1 allo mod; in the data active = luminescence above about 3900
Isoprot counter: isoproterenol response counter-screen activity for D1 modulators. shares compounds with D1 allo mod. HEK293 D1 CRE-luciferase, isoproterenol EC30 counter-screen; hits give high values. luminescence at 10 µM. 2,200 compounds, 63% hits. AID 647;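 active = luminescence in either replicate above plate mean of wells with a partly effective reference agonist dose plus 3 SD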;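 note: isoproterenol raises cAMP through native beta-adrenoceptor Gs so signal bypasses D1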
* = called active by the depositor; x = no result shown. Only a selection was taken, and hits are over-represented in it overall.

SMILES	D1 allo mod	Calb biofilm kill	hDAT+cocaine	MMP-13 inhibitor	AP complement	D1 mod confirm	D1 ag no DA	Isoprot counter
COC(=O)c1cccc(N2C(=O)C(Cl)=C(N3CCOCC3)C2=O)c1	4.7*	3	-1	-2	x	5740*	1648	2228
O=C(c1cccc(-c2nnc(-c3ccccc3)o2)c1)N1CCCCC1	7.9*	5	1.5	2	10	12576*	1552	2964*
O=C(CN1CCN(c2ccccn2)CC1)Nc1ccc(Cl)c(C(F)(F)F)c1	5.5*	10	0.069	2	-4	7388	1768	2332
O=C(c1cccn2c(=O)c3cc(Cl)ccc3nc12)N1CCN(Cc2ccc3c(c2)OCO3)CC1	3*	9	x	-20	14	6868*	1600	2704
CCCCOc1ccc(CNC(=S)N/N=C/c2ccc(OC)c(OC)c2)cc1	x	x	0.52	x	x	x	x	x
Cc1ccc(S(=O)(=O)c2cc3c(=O)n4ccccc4nc3n(Cc3ccco3)c2=N)cc1	5*	1	0.83	-317	13	15320*	2068	4328*
CCOC(=O)NC(=O)CN1C(=O)NC(C)(c2ccccc2)C1=O (stereo unspecified)	4.4*	5	-0.6	-1	16	5048	704	2512
CNC(=O)C1CC(=O)N(CCCc2ccccc2)C(=Nc2ccccc2)S1 (stereo unspecified)	x	5	0.1	x	x	x	x	x
O=S(=O)(Nc1cccc(-c2nc3cccnc3s2)c1)c1ccc2c(c1)OCCO2	4.6*	0	0.57	1	12	8604*	1424	3144
CCCCc1cc2c(c(NC(=O)CC)n1)c(=O)oc1ccccc12	6.6*	x	-0.18	-2	9	23508*	1676	4244*
O=C(CCCO)CCCCCCCCC[C@H]1N[C@H](CO)[C@@H](O)[C@@H]1O	x	x	-0.84	x	x	x	x	x
Fc1ccccc1-c1nc2c(s1)CCc1onc(-c3ccc(Br)cc3)c1-2	x	x	0.16	x	x	x	x	x
C#CCCOC(=O)N1C2=NC(C(=O)OC)=C(C(=O)OC)[C@@H]3N(CC=C)c4ccccc4[C@]23C[C@H]1C(=O)OC	x	x	1.6	x	x	x	x	x
Cc1ccc(C2CC(c3cccs3)=NN2C(=O)c2ccc(Br)o2)cc1 (stereo unspecified)	x	20	-0.63	x	x	x	x	x
CCCc1nnc(NC(=O)c2cccc(OC)c2)s1	-0.57	4	0.37	10	-7	x	x	x
CC(C)n1c(SCC(=O)N2c3ccccc3Sc3ccccc32)nc2c1c(=O)n(C)c(=O)n2C	5.2*	5	-0.0085	2	11	12564*	x	3012*
CCOC(=O)C1CCCCN1Cc1cc(OC)ccc1OC (stereo unspecified)	x	7	1	x	x	x	x	x
CN1CCN(C2=C(Cl)C(=O)N(c3cccc(Cl)c3)C2=O)CC1	-0.21	6	-0.0072	4	6	x	x	x
CC(=O)n1cc([C@@H]2C=C(C(=O)N3CCOCC3)O[C@H](OCCCCO)C2)c2ccccc21	x	x	1.1	x	x	x	x	x
CSc1cc(/C=N/O)c(SC)s1	6.9*	x	-0.44	-2	-1	12744*	1664	3352
Cc1ccc2oc(=O)cc(CN3CCOCC3)c2c1	1.4	3	-0.32	2	8	x	x	x
Cc1cc(Nc2ccccc2Br)n2nc(C)nc2n1	-0.15	11	x	2	5	x	x	x
CCC(C)(C)n1nnnc1C(c1ccc(C)cc1)N(Cc1ccco1)Cc1cccs1 (stereo unspecified)	x	-1	1.4	x	x	x	x	x
COc1cc(-c2nn3c(-c4ccccc4)nnc3s2)cc(OC)c1OC	3.3*	4	2.7*	1	4	14804*	1764	5412*
CC(=O)COc1ccc2c3c(c(=O)oc2c1)CCCC3	4.9*	8	0.019	-101	-28	9956*	1048	3800*
